Reference: ChEMBL document CHEMBL3826891, “Cupriphilic compounds to aid in proteasome inhibition” (Bioorg Med Chem Lett, 2016)
Active and inactive are the calls of the source. The calls are words filed in the database; no cut-off is given here.

Assays:
[1] = target: T1, Proteasome Macropain subunit MB1 (Homo sapiens) (UniProt P28074); experiment: Inhibition of chymotrypsin like activity of 20S proteasome (unknown origin) using suc-leu-leu-val-tyr-AMC as substrate at 10 uM after 40 mins in presence of 1 uM copper by fluorescence assay
T1 sequence (whole entry): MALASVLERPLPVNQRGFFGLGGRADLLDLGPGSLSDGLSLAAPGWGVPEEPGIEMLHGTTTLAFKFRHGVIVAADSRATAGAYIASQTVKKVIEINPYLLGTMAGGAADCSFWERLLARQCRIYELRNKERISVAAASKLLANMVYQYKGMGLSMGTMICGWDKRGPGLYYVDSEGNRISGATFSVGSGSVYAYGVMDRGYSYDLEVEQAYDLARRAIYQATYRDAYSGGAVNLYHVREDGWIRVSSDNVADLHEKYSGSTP
In short: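 Compound in DMSO, final DMSO below 2%, at 10 µM. Premixed with 1 µM copper chloride in 50 mM Tris pH 7.6 for 40 min with gentle shaking to allow chelation. 20S proteasome and suc-Leu-Leu-Val-Tyr-AMC were then added and incubated 2 h at 37 °C. Substrate cleavage rate was read as fluorescence at 340 nm excitation and 460 nm emission.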

[2] = target: T1, Proteasome Macropain subunit MB1 (Homo sapiens); experiment: Inhibition of chymotrypsin like activity of 20S proteasome (unknown origin) using suc-leu-leu-val-tyr-AMC as substrate at 10 uM after 40 mins in presence of nickel by fluorescence assay
In short: (§1)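 To test metal selectivity, the chloride of nickel, calcium, iron or zinc replaced copper and was premixed with compound for 40 min with shaking in 50 mM Tris pH 7.6. 20S proteasome and suc-LLVY-AMC were then added and incubated 2 h at 37 °C. Cleavage was read by fluorescence at 340 nm excitation and 460 nm emission.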

[3] = target: T1, Proteasome Macropain subunit MB1 (Homo sapiens); experiment: Inhibition of chymotrypsin like activity of 20S proteasome (unknown origin) using suc-leu-leu-val-tyr-AMC as substrate at 10 uM after 40 mins in presence of calcium by fluorescence assay; in short: as §1
[4] = target: T1, Proteasome Macropain subunit MB1 (Homo sapiens); experiment: Inhibition of chymotrypsin like activity of 20S proteasome (unknown origin) using suc-leu-leu-val-tyr-AMC as substrate at 10 uM after 40 mins in presence of iron by fluorescence assay; in short: as §1
[5] = target: T1, Proteasome Macropain subunit MB1 (Homo sapiens); experiment: Inhibition of chymotrypsin like activity of 20S proteasome (unknown origin) using suc-leu-leu-val-tyr-AMC as substrate at 10 uM after 40 mins in presence of copper by fluorescence assay
[6] = target: T2, Proteasome Macropain subunit MB1 (Homo sapiens, UniProt P28074); experiment: Inhibition of chymotrypsin like activity of 20S proteasome (unknown origin) using suc-leu-leu-val-tyr-AMC as substrate after 40 mins in presence of 100 nM copper by fluorescence assay
T2 sequence (P28074 whole entry): T1 sequence (whole entry)
In short: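 Dose-response format in which compound concentration was varied with copper chloride fixed at 100 nM. Compound and copper were pre-equilibrated 40 min with gentle shaking in 50 mM Tris pH 7.6, final DMSO below 2%. 20S proteasome and suc-LLVY-AMC were added and run 2 h at 37 °C. AMC fluorescence was read at 340/460 nm, and IC50 was taken from the curve.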

SMILES	inhibition [1]	inhibition [2]	inhibition [3]	inhibition [4]	inhibition [5]	IC50 [6]
O=C1c2c(O)cc(O)cc2OCC1c1ccc(O)cc1 (stereo unspecified)	> 80%	Active	Active	Active	Active	–
CCN(CC)C(=S)SSC(=S)N(CC)CC	92%	Active	Active	Active	Active	–
O=c1oc2c(cc1O)oc(=O)c1cc(O)c(O)c(O)c12	> 80%	Active	Active	Active	Active	–
O=C(O)c1ccc(O)c(O)c1	> 80%	Active	Active	Active	Active	–
OCc1cc(O)c(CO)nn1	> 80%	Active	Active	Active	Active	–
NC(=O)SCC(=O)Nc1ccccc1C(=O)O	> 80%	Active	Active	Active	Active	–
O=C1COc2c1ccc(O)c2O	> 80%	Active	Active	Active	Active	3 µM
